According to ChEMBL document CHEMBL1126171, “Synthesis of 2-(p-chlorobenzyl)-3-aryl-6-methoxybenzofurans as selective ligands for antiestrogen-binding sites. Effects on cell proliferation and cholesterol synthesis” (J Med Chem, 1992):

Tests used:
[1] = target: T1, Anti-estrogen binding site (AEBS) (Homo sapiens) (UniProt Q15125+Q9UBM7); assay: Relative binding affinity(RBA) against AEBS (Antiestrogen binding site) in rat liver; format: functional, tissue-based; conditions: target entry is the homologue from another species
[2] = target: Estrogen receptor (Homo sapiens) (UniProt Q92731+P03372); assay: Relative binding affinity(RBA) against Estrogen receptor using MCF-7 cells; format: cell-based; conditions: MCF7
In short: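 Competition for ER in MCF7 whole cells suspended in phosphate-buffered saline, 3 × 10^7 cells per duplicate aliquot. Incubated with 5 nM [3H]estradiol with or without 100-fold molar excess of competitor or diethylstilbestrol, then washed and counted as for the AEBS assay. Bound label reported as % of no-competitor control. Mean ± SEM of two experiments.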

[3] = target: T1, Anti-estrogen binding site (AEBS) (Homo sapiens); assay: Relative binding affinity(RBA) against AEBS (Antiestrogen binding site) using N1-S1 cells; format: functional, cell-based; conditions: Rattus norvegicus
[4] = target: T1, Anti-estrogen binding site (AEBS) (Homo sapiens); assay: Relative binding affinity(RBA) against AEBS (Antiestrogen binding site) using EL-4 cells; format: functional, cell-based; conditions: Mus musculus
[5] = target: T1, Anti-estrogen binding site (AEBS) (Homo sapiens); assay: Relative binding affinity(RBA) against AEBS (Antiestrogen binding site) in guinea pig uterus; format: functional, tissue-based; conditions: Cavia porcellus, target entry is the homologue from another species
[6] = target: T1, Anti-estrogen binding site (AEBS) (Homo sapiens); assay: Relative binding affinity(RBA) against AEBS (Antiestrogen binding site) in chicken liver; conditions: Gallus gallus; target entry is the homologue from another species
[7] = target: T1, Anti-estrogen binding site (AEBS) (Homo sapiens); assay: Relative binding affinity (RBA) against AEBS (Antiestrogen binding site) in rat liver; format: functional, tissue-based; conditions: target entry is the homologue from another species
[8] = target: T1, Anti-estrogen binding site (AEBS) (Homo sapiens); assay: Relative binding affinity(RBA) against AEBS (Antiestrogen binding site) in N1-S1 cells
[9] = target: T1, Anti-estrogen binding site (AEBS) (Homo sapiens); assay: Relative binding affinity(RBA) against AEBS (Antiestrogen binding site) in MCF-7 cells; conditions: target entry is the homologue from another species
[10] = target: T1, Anti-estrogen binding site (AEBS) (Homo sapiens); assay: Displacement of [3H]tamoxifen from AEBS of EL4 cells; format: functional, cell-based; conditions: Mus musculus
[11] = target: T1, Anti-estrogen binding site (AEBS) (Homo sapiens); assay: Effect on cholesterol biosynthesis in EL4 cells, 5 hr incubation with 0.25 mM [3H]acetate; format: functional, cell-based; conditions: Mus musculus
In short: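 EL4 cells at 20 × 10^6 cells/mL in lipoprotein-poor RPMI given 0.25 mM [3H]acetate for 5 h, without or with compound (10^-6 M or 10^-4 M depending on compound); triplicates in two experiments. KOH/ethanol saponification at 95 °C with [14C]cholesterol recovery standard; petroleum ether extraction. Label in cholesterol as % of total cellular incorporation; % inhibition versus control; Student's t test.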

[12] = target: T1, Anti-estrogen binding site (AEBS) (Homo sapiens); assay: Effect on cholesterol biosynthesis in EL4 cells, 48 hr incubation with 0.25 mM [3H]acetate; format: functional, cell-based; conditions: Mus musculus
In short: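 EL4 cells at 20 × 10^6 cells/mL in lipoprotein-poor RPMI, incubated 48 h with 0.25 mM [3H]acetate ± 10^-7 M compound, in triplicate, two experiments. Stopped with KOH/ethanol, [14C]cholesterol added for recovery, saponified 95 °C 90 min. Nonsaponifiable lipids extracted in petroleum ether. Result as % of total incorporated label found in cholesterol; inhibition versus control; Student's t test.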

[13] = Percent of cell viability by trypan blue exclusion; format: functional
In short: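 Viability of EL4 cells in the [3H]acetate cholesterol-synthesis incubations (20 × 10^6 cells/mL; 5 h or 48 h with compound at 10^-7 to 10^-4 M), estimated by trypan blue exclusion.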

EL4 = assay: Inhibition of [3H]thymidine incorporation into EL4 cell proliferation; format: functional, cell-based; conditions: Mus musculus, EL4, 48 h
In short: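 Treated 48 h with compound; DNA synthesis measured by [3H]thymidine incorporation, cells harvested onto filters and counted. Mean ± SEM of two experiments.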

MCF7S [14] = assay: (§1) Inhibition of [3H]thymidine incorporation into MCF-7 cells; format: functional, cell-based; conditions: Homo sapiens
In short: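 MCF7 cells in Hepes-buffered RPMI 1640 with 5% newborn calf serum, seeded 4500 per well. After 24 h, compound (final […], diluted from 1 mM ethanolic stock; solvent controls) and [3H]thymidine (37 kBq/well) added. Incubated 48 h, then trypsinized, harvested and counted. […] Mean ± SEM of two experiments.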

[15] = target: T1, Anti-estrogen binding site (AEBS) (Homo sapiens); assay: Relative binding affinity(RBA) against AEBS (Antiestrogen binding site) in N1-S1 cells; format: functional, cell-based; conditions: Rattus norvegicus
[16] = target: T1, Anti-estrogen binding site (AEBS) (Homo sapiens); assay: Relative binding affinity (RBA) against AEBS (Antiestrogen binding site) using N1-S1 cells; format: functional, cell-based; conditions: Rattus norvegicus
MCF7S [17] = assay: as §1; format: functional, cell-based; conditions: Homo sapiens; remark: listed apart in the source
In short: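 After 24 h, compound (final […], diluted from 1 mM ethanolic stock; solvent controls) and [3H]thymidine (37 kBq/well) added. Incubated 48 h, then trypsinized, harvested and counted. Mean ± SEM of two experiments.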

## C1=C(c2ccccc2)C(c2ccc(OCCN3CCCCC3)cc2)Oc2ccccc21 (stereo not drawn)
[1]
  relative binding affinity (RBA): 225

## C1=C(c2ccccc2)C(c2ccc(OCCN3CCCC3)cc2)Oc2ccccc21 (stereo not drawn)
[1]
  relative binding affinity (RBA): 134

## CCN(CC)CCOc1cccc(C(=C2CCCCC2)c2cccc(O)c2)c1
[1]
  relative binding affinity (RBA): 6

## COc1ccc2c(c1)OCC(c1ccc(F)cc1)=C2c1ccc(OCCN2CCOCC2)cc1
[2]
  relative binding affinity (RBA): < 1
[3]
  relative binding affinity (RBA): 68

## CC/C(=C(\c1ccccc1)c1ccc(OCCN2CCCC2)cc1)c1ccccc1
[1]
  relative binding affinity (RBA): 434

## COc1ccc2c(c1)OCC(c1ccccc1)=C2c1ccc(OCCN2CCCC2)cc1
[2]
  relative binding affinity (RBA): < 1
[4]
  relative binding affinity (RBA): 557

## COc1ccc2c(c1)OCC(c1ccc(Br)cc1)=C2c1ccc(OCCN2CCCC2)cc1
[2]
  relative binding affinity (RBA): < 1
[4]
  relative binding affinity (RBA): 169

## COc1ccc2c(c1)CCC(c1ccccc1)=C2c1ccc(OCCN2CCCC2)cc1
[5]
  relative binding affinity (RBA): 124
[6]
  relative binding affinity (RBA): 183
[1]
  relative binding affinity (RBA): 90

## CCN(CC)CCOC(=O)C(CC(C)C)(c1ccccc1)c1ccccc1
[7]
  relative binding affinity (RBA): 5

## CN(C)CCOc1cccc(C(=C2CCCCC2)c2cccc(O)c2)c1
[1]
  relative binding affinity (RBA): 17

## CC/C(=C(\c1ccccc1)c1ccc(OCCN(CC)CC)cc1)c1ccccc1
[8]
  relative binding affinity (RBA): 46
[7]
  relative binding affinity (RBA): 21

## Oc1cccc(C(=C2CCCCC2)c2cccc(OCCN3CCCCC3)c2)c1
[1]
  relative binding affinity (RBA): 10

## O=C(c1ccc(OCCN2CCCC2)cc1)c1c(-c2ccc(O)cc2)sc2cc(O)ccc12
[2]
  relative binding affinity (RBA): 115
[9]
  relative binding affinity (RBA): 19

## Oc1cccc(C(=C2CCCCC2)c2cccc(OCCN3CCOCC3)c2)c1
[1]
  relative binding affinity (RBA): 25

## C=CC(C(=O)OCCN(CC)CC)(c1ccccc1)c1ccccc1
[7]
  relative binding affinity (RBA): 10

## COc1ccc2c(c1)OC(C)(C)[C@@H](c1ccccc1)[C@H]2c1ccc(OCCN2CCCC2)cc1
[1]
  relative binding affinity (RBA): 46

## COc1ccc2c(-c3ccc(OCCN4CCCC4)cc3)c(Cc3ccc(Cl)cc3)oc2c1.Cl
[10]
  relative binding affinity (RBA): 268
[11]
  Activity: 0.12% [middle of 6 runs]
[12]
  Activity: 0.32% [middle of 5 runs]
[13]
  Cell viability: 91%
EL4
  IC50: 475 nM
MCF7S [14]
  IC50: 2300 nM

## CCN(CC)CCOc1ccc(C2=C(c3ccc(F)cc3)COc3cc(OC)ccc32)cc1
[2]
  relative binding affinity (RBA): < 1
[15]
  relative binding affinity (RBA): 106

## CCN(CC)CCOc1ccc(Cc2ccccc2)cc1
[7]
  relative binding affinity (RBA): 0.06

## COc1ccc2c(c1)OCC(c1ccc(F)cc1)=C2c1ccc(OCCN2CCCCC2)cc1
[2]
  relative binding affinity (RBA): < 1
[16]
  relative binding affinity (RBA): 161

## CC/C(=C(\c1ccccc1)c1ccc(OCCN2CCN(C)CC2)cc1)c1ccccc1
[1]
  relative binding affinity (RBA): 540

## COc1ccc2c(-c3ccc(OCCN4CCOCC4)cc3)c(Cc3ccc(Cl)cc3)oc2c1.Cl
[10]
  relative binding affinity (RBA): 1830
[11]
  Activity: 0.11% [middle of 6 runs]
MCF7S [17]
  IC50: 6500 nM
[13]
  Cell viability: 79%
EL4
  IC50: 335 nM

## COc1ccc2c(c1)OC(C)(C)[C@H](c1ccccc1)[C@H]2c1ccc(OCCN2CCCC2)cc1
[1]
  relative binding affinity (RBA): 19

## COc1ccc2c(c1)OCC(c1ccc(Cl)cc1)=C2c1ccc(OCCN2CCCC2)cc1
[2]
  relative binding affinity (RBA): < 1
[4]
  relative binding affinity (RBA): 257

## CCN(CC)CCOc1ccc(C(C)(C)C)cc1
[1]
  relative binding affinity (RBA): 0.08

## CC/C(=C(\c1ccccc1)c1ccc(OCCN2CCOCC2)cc1)c1ccccc1
[1]
  relative binding affinity (RBA): 1170

## COc1ccc2c(-c3ccc(OCCN(C)C)cc3)c(Cc3ccc(Cl)cc3)oc2c1
[10]
  relative binding affinity (RBA): 391
MCF7S [17]
  IC50: 5020 nM
EL4
  IC50: 950 nM

## COc1ccc2c(-c3ccc(OCCN4CCCC4)cc3)c(-c3ccccc3)oc2c1
[1]
  relative binding affinity (RBA): 23

## COc1ccc2c(c1)OCC(c1ccc(F)cc1)=C2c1ccc(OCCN2CCCC2)cc1
[2]
  relative binding affinity (RBA): < 1
[16]
  relative binding affinity (RBA): 176

## CN(C)CCOc1ccc(C2Oc3ccccc3C=C2c2ccccc2)cc1 (stereo not drawn)
[1]
  relative binding affinity (RBA): 98

## CCCC(C(=O)OCCN(CC)CC)(c1ccccc1)c1ccccc1
[7]
  relative binding affinity (RBA): 12
